Laboratory results reported in publication PMC11707965 (Journal of Biomaterials Applications, 2024).
pEC50, pIC50: −log10 of the molar value. Like-named read-outs stand apart in the source and are kept apart here.

Tests used:
[1] = test system: Pseudomonas aeruginosa ATCC 9027; assay: Broth macrodilution antimicrobial susceptibility; type: cell-based; settings: P. aeruginosa ATCC 9027; two-fold dilution from 3% boric acid / 9% zinc borate
How it was run: (§1)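 Broth macrodilution run per CLSI recommendations in Cationized Mueller Hinton Broth. Ten tubes per strain held two-fold serial dilutions of boric acid (top 3%) or zinc borate (top 9%). MIC was read from the tubes. For MBC, every tube without growth was subcultured onto solid medium, and MBC was the lowest concentration giving no growth.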

[2] = test system: Aspergillus niger ATCC 16888; assay: Broth macrodilution antimicrobial susceptibility; type: cell-based; settings: A. niger ATCC 16888; two-fold dilution from 3% boric acid / 9% zinc borate
How it was run: (§2)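 Fungal strains were tested by CLSI-based broth macrodilution in RPMI 1640. Each strain had ten tubes of two-fold serial dilutions starting at 3% boric acid or 9% zinc borate. Tubes showing no growth were plated onto solid media to find the lowest concentration without growth (MBC).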

[3] = test system: Escherichia coli ATCC 25922; assay: Broth macrodilution antimicrobial susceptibility; type: cell-based; settings: E. coli ATCC 25922; two-fold dilution from 3% boric acid / 9% zinc borate
How it was run: as §1

[4] = test system: Streptococcus pyogenes ATCC 19615; assay: Broth macrodilution antimicrobial susceptibility; type: cell-based; settings: S. pyogenes ATCC 19615; two-fold dilution from 3% boric acid / 9% zinc borate
How it was run: as §1

[5] = test system: Acinetobacter baumannii ATCC 19606; assay: Broth macrodilution antimicrobial susceptibility; type: cell-based; settings: A. baumannii ATCC 19606; two-fold dilution from 3% boric acid / 9% zinc borate
How it was run: as §1

[6] = test system: Candida albicans ATCC 10231; assay: Broth macrodilution antimicrobial susceptibility; type: cell-based; settings: C. albicans ATCC 10231; two-fold dilution from 3% boric acid / 9% zinc borate
How it was run: as §2

[7] = test system: L929 (mouse fibroblast) cell line; assay: Cytotoxicity / cell viability by MTT method; type: cell-based; settings: for pIC50: read-out: IC50 dose that caused 50% decrease in cell proliferation, L929 cells, MTT
[8] = test system: L929 cells; assay: Cell migration test; type: cell-based, mouse; settings: 24 h vs 0 h
How it was run: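 L929 fibroblasts (ATCC) were grown in DMEM with 10% FBS at 37°C and 5% CO₂. After the fourth passage they were seeded into 24-well plates at 2 × 10⁵ cells/ml and left 24 h to form a monolayer. Each well got one vertical scratch with a sterile pipette tip and was imaged at 0 h. Treatment followed (zinc borate 0.10–0.001 mM; boric acid 1000–0.001 mM), with re-imaging at 12 and 24 h (10x) to measure closure percentage.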

[9] = test system: Proteus mirabilis ATCC 25933; assay: Broth macrodilution antimicrobial susceptibility; type: cell-based; settings: P. mirabilis ATCC 25933; two-fold dilution from 3% boric acid / 9% zinc borate
How it was run: as §1

[10] = test system: Klebsiella pneumoniae ATCC 700603; assay: Broth macrodilution antimicrobial susceptibility; type: cell-based; settings: K. pneumoniae ATCC 700603; two-fold dilution from 3% boric acid / 9% zinc borate
How it was run: as §1

[11] = test system: Staphylococcus aureus ATCC 29213; assay: Broth macrodilution antimicrobial susceptibility; type: cell-based; settings: S. aureus ATCC 29213; two-fold dilution from 3% boric acid / 9% zinc borate
[12] = test system: Enterococcus faecalis ATCC 29212; assay: Broth macrodilution antimicrobial susceptibility; type: cell-based; settings: E. faecalis ATCC 29212; two-fold dilution from 3% boric acid / 9% zinc borate
How it was run: as §1

[13] = test system: L929 (mouse fibroblast) cell line; assay: Antioxidant ability: protection against H2O2 oxidative stress, MTT method; type: cell-based; settings: read-out: EC50 dose, which increased the proliferative concentration by 50%, L929 cells, 0.4 mM H2O2 stress

## OB(O)O [Boric acid, Boric Acid]
[1]
  MBC (%): no bactericidal effect
  MIC (%): 0.75%
[2]
  MBC (%): 0.1875%
[3]
  MBC (%): 1.5%
  MIC (%): 0.375%
[4]
  MBC (%): 3%
  MIC (%): 0.0058%
[5]
  MIC (%): 0.375%
[6]
  MBC (%): 0.0058%
[7]; 0.001 mM-1000 mM, 24th, 48th, 72nd hours, except 100 mM and 500 mM at 24th hour, 100 mM at 48th hour
  Proliferative or inhibitory effect on L929 cells versus control: no significant proliferation or inhibition was observed
[8]; 0.001 mM
  migration recovery (closure) percentage: 86.91%
[8]; 0.01 mM
  migration recovery (closure) percentage: 70.81%
[8]; 0.025 mM
  migration recovery (closure) percentage: 81.05%
[8]; 0.05 mM
  migration recovery (closure) percentage: 83.57%
[8]; 0.10 mM
  migration recovery (closure) percentage: 77.98%
[8]; 0.25 mM
  migration recovery (closure) percentage: 86.54%
[8]; 0.50 mM
  migration recovery (closure) percentage: 80.92%
[8]; 0.75 mM
  migration recovery (closure) percentage: 83.24%
[8]; 1 mM
  migration recovery (closure) percentage: 73.18%
[8]; 50 mM
  migration recovery (closure) percentage: 87.55%
[8]; 250 mM
  migration recovery (closure) percentage: 75.56%
[8]; 500 mM
  migration recovery (closure) percentage: 70.05%
[8]; 750 mM
  migration recovery (closure) percentage: 81.62%
[8]; 1000 mM
  migration recovery (closure) percentage: 62.46%
[9]
  MBC (%): 3%
  MIC (%): 0.75%
[10]
  MIC (%): 0.75%
[11]
  MBC (%): 0.75%
  MIC (%): 0.75%
[12]
  MIC (%): 1.5%

## Zinc borate
[2]
  MBC (%): >9%
[13]; 24th hour
  pEC50: 4.29
[13]; 48th hour
  pEC50: 4.82
[13]; 72nd hour
  pEC50: 4.96
[3]
  MBC (%): 0.5625%
  MIC (%): 0.0351%
[4]
  MBC (%): 0.2812%
  MIC (%): 0.0175%
[5]
  MBC (%): 9%
  MIC (%): 1.125%
[6]
  MBC (%): 0.0175%
[7]; 24th hour
  pIC50: 3.88
[7]; 48th hour
  pIC50: 3.71
[7]; 72nd hour
  pIC50: 3.85
[8]; 0.025 mM
  migration recovery (closure) percentage: 88.13%
[9]
  MBC (%): >9%
  MIC (%): 4.5%
[10]
  MBC (%): 2.25%
  MIC (%): 0.1406%
[11]
  MBC (%): 4.5%
[12]
  MBC (%): >9%
  MIC (%): 0.0351%
